This note sets out measurements from ChEMBL document CHEMBL3044908, “Pinolide, a new nonenolide produced by Didymella pinodes , the causal agent of ascochyta blight on Pisum sativum” (J Agric Food Chem, 2012).

Active and inactive are the calls of the source. No cut-off for these calls is given here.

For one data set, the system named is Cirsium arvense. Nature of the data set: Phytotoxicity against Cirsium arvense (Canada thistle) assessed as area of lesions at 1 mg/ml at 20 degC for 4 days. It counts as functional. The gist of the method: (§1)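 Whole plants grown one per pot in 1:1 sand/peat at 20 °C, 12 h light/dark, until about seven leaves. One leaflet detached, placed abaxial side up on 0.4% water agar, epidermis cut (three cuts over 3 mm2). A 20 μL drop of metabolite (5% MeOH in water) applied over cuts, kept at 20 °C, 12 h photoperiod. 3–4 replicates, randomized; 5% MeOH control; lesion area in mm2.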

In the next data set the test system is Lupinus albus. In words: Phytotoxicity against Lupinus albus assessed as area of lesions at 1 mg/ml at 20 degC for 4 days. In kind it is organism-based. The settings on record: in vivo, 96 h. The gist of the method: as §1
For another data set, the system named is Chenopodium album. Nature of the data set: Phytotoxicity against Chenopodium album assessed as area of lesions at 1 mg/ml at 20 degC for 4 days. It counts as functional. Put shortly:
as §1

For another data set, the system named is Lens culinaris. Nature of the data set: Phytotoxicity against Lens culinaris assessed as area of lesions at 1 mg/ml at 20 degC for 4 days. In kind it is organism-based. The settings on record: in vivo, 96 h. Put shortly:
as §1

The next data set relates to Pisum fulvum. Nature of the data set: Phytotoxicity against Pisum fulvum assessed as area of lesions at 1 mg/ml at 20 degC for 4 days. In kind it is organism-based. To be noted: lathyrus fulvus, in vivo, 96 h. The gist of the method: as §1
For a further data set, the system named is Sonchus arvensis. Nature of the data set: Phytotoxicity against Sonchus arvensis (field sow-thistle) assessed as area of lesions at 1 mg/ml at 20 degC for 4 days. It counts as functional. Put shortly: as §1
Another data set has as its system Cicer arietinum. In words: Phytotoxicity against Cicer arietinum assessed as area of lesions at 1 mg/ml at 20 degC for 4 days. In kind it is organism-based. To be noted: in vivo, 96 h. The gist of the method: as §1
In the next data set the test system is Lathyrus sativus. In words: Phytotoxicity against Lathyrus sativus assessed as area of lesions at 1 mg/ml at 20 degC for 4 days. It counts as organism-based. The settings on record: in vivo, 96 h. Put shortly:
as §1

A further data set has as its system Vicia faba. In words: Phytotoxicity against Vicia faba assessed as area of lesions at 1 mg/ml at 20 degC for 4 days. In kind it is organism-based. The settings on record: in vivo, 96 h. Put shortly:
as §1

A further data set deals with Pisum sativum. In words: Phytotoxicity against Pisum sativum (pea)assessed as area of lesions at 1 mg/ml at 20 degC for 4 days. The settings on record: lathyrus oleraceus, in vivo, 96 h. In kind it is organism-based. Put shortly:
as §1

The test system of the next data set is Medicago truncatula. Nature of the data set: Phytotoxicity against Medicago truncatula assessed as area of lesions at 1 mg/ml at 20 degC for 4 days. In kind it is organism-based. To be noted: in vivo, 96 h. The gist of the method:
as §1

In a further data set the test system is Phaseolus vulgaris. In words: Phytotoxicity against Phaseolus vulgaris assessed as area of lesions at 1 mg/ml at 20 degC for 4 days. It counts as organism-based. The settings on record: in vivo, 96 h. The gist of the method: as §1

`CCC[C@H]1OC(=O)[C@@H](O)CC/C=C/[C@H](O)[C@@H]1O`: the result in the data set on Cirsium arvense, in the data set on Chenopodium album and in the data set with Sonchus arvensis was inactive. Also, the Activity result in the data set on Lupinus albus, with Lens culinaris, in the data set with Pisum fulvum, with Cicer arietinum, in the data set with Lathyrus sativus and in the data set with Vicia faba was “Non-toxic” throughout. Further, the Activity entry in the data set with Pisum sativum, with Medicago truncatula and in the data set on Phaseolus vulgaris was “Non-toxic” throughout.
Regarding `CCC[C@H]1OC(=O)[C@@H](O)CC/C=C/[C@@H](O)[C@@H]1O` (relative stereo) [Pinolide], the result in the data set on Cirsium arvense, with Chenopodium album and with Sonchus arvensis was inactive. For the same compound, the Activity result with Lupinus albus, in the data set with Lens culinaris, in the data set on Pisum fulvum, in the data set on Cicer arietinum, in the data set with Lathyrus sativus and with Vicia faba was “Non-toxic” in each case. Besides, the Activity entry in the data set on Pisum sativum, in the data set with Medicago truncatula and with Phaseolus vulgaris was “Non-toxic” in each case.
Regarding `CCC[C@H]1OC(=O)[C@H](O)CC/C=C/[C@H](O)[C@@H]1O` [HERBARUMIN II], the outcome with Cirsium arvense, in the data set on Chenopodium album and in the data set with Sonchus arvensis was inactive. Further, the Activity entry with Lupinus albus, in the data set on Lens culinaris, with Pisum fulvum, in the data set with Cicer arietinum, with Lathyrus sativus and in the data set with Vicia faba was “Non-toxic” each time. The Activity entry in the data set on Pisum sativum, in the data set with Medicago truncatula and in the data set with Phaseolus vulgaris was “Non-toxic” each time.
On to `C/C=C/C=C/C(=O)O[C@H]1CC/C=C/[C@H](O)[C@H](O)[C@@H](CCC)OC1=O` [PINOLIDOXIN], for which the Activity with Cirsium arvense was 25 mm2; in the data set on Lupinus albus, 73.6 mm2; with Chenopodium album, 47.8 mm2; in the data set with Lens culinaris it was 45.5 mm2; with Pisum fulvum, 21.5 mm2; with Sonchus arvensis it was 23.6 mm2. Besides, the Activity in the data set on Cicer arietinum is listed as 9.1 mm2; in the data set with Lathyrus sativus, 41.9 mm2; in the data set on Vicia faba, 7.2 mm2; in the data set with Pisum sativum it was 45.5 mm2; in the data set on Medicago truncatula it was 49.2 mm2; in the data set with Phaseolus vulgaris, 34 mm2.
